How the values were obtained:
PC-3M = assay: Anticancer activity in human PC-3M cells expressing PTB/GFP fusion protein assessed as perinucleolar compartment disassembly and measured after 24 hrs by Hoechst 33342 staining based microscopic method; type: functional, cell-based
Procedure, shortened: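 Imaged by high-content microscopy. Nuclei with PNC spots ≥3 and >0 scored positive. PNC prevalence % = PNC-positive nuclei/total nuclei ×100, normalized to DMSO (0% activity) and 0% PNC (−100%). IC50 from concentration-response.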

[1] = Permeability of the compound at pH 7.4 incubated for 30 mins by UV plate reader based PAMPA assay; conditions: for permeability: pampa, pH 7.4, 0.5 h
[2] = Microsomal stability in CD1 mouse liver microsomes assessed as half life measured upto 60 mins in presence of NADPH by LC-MS analysis; conditions: for t1/2: mouse, microsomes, 1 h

Row | Compound | IC50 (PC-3M; read-out: IC50) [µM] | permeability [1] | t1/2 [2] [min] | IC50 (PC-3M; read-out: pIC50 (converted)) [µM] | also measured
1 | C[C@H]([C@@H](O)c1ccccc1)n1cnc2c(c(-c3ccccc3)c(-c3ccccc3)n2Cc2ccccc2)c1=N | > 20 | 606 10^-6 cm/s | 6.4 |  | 
2 | COc1ccc(Cn2c(-c3ccccc3)c(-c3ccccc3)c3c(=N)n(CC4CCOCC4)cnc32)cc1 |  | 1266.09 10^-6 cm/s | 13 | 9.33 | 
3 | N=c1c2c3c(n(CCc4ccccc4)c2ncn1C1CCOCC1)CCCC3 | > 20 |  |  |  | 
4 | N=c1c2c(-c3ccccc3)cn(Cc3ccccc3)c2ncn1Cc1ccco1 | > 20 | 1737 10^-6 cm/s | 3 |  | 
5 | COc1ccc(CCn2cnc3c(c(-c4ccccc4)cn3Cc3ccccc3)c2=N)cc1OC | > 20 | > 1000 10^-6 cm/s | 2.9 |  | 
6 | COc1ccc(Cn2c(-c3ccccc3)c(-c3ccccc3)c3c(=N)n(CCCO)cnc32)cc1 |  | > 1000 10^-6 cm/s | 19.9 | 2.14 | 
7 | Cc1c(C)n(Cc2ccccc2)c2ncn([C@H]3CC[C@H](O)CC3)c(=N)c12 | > 20 | < 1 10^-6 cm/s |  |  | half-life at 1 h ([2]; CD1, mouse, liver microsomes): 120 min
8 | N=c1c2c(-c3ccccc3)c(-c3ccccc3)n(CCc3ccccc3)c2ncn1CC1CCCO1 (stereo not drawn) |  | > 1000 10^-6 cm/s | 8.4 | 7.94 | 
9 | N=c1c2c(-c3ccccc3)c(-c3ccccc3)n(CC3CC3)c2ncn1CCCO | 6.31 | > 1000 10^-6 cm/s | 25.4 |  | 
10 | COc1ccc(-c2c(-c3ccc(OC)cc3)n(Cc3ccccc3)c3ncn(CCCO)c(=N)c23)cc1 | > 20 |  |  |  | Papp at 0.5 h ([1]; PAMPA, pH 7.4): > 1000 ×10⁻⁶ cm/s
11 | N=c1c2c(-c3ccccc3)c(-c3ccccc3)n(CC3CCCCC3)c2ncn1C1CCOCC1 |  |  |  | 2 | 
12 | CO[C@H]1CC[C@H](n2cnc3c(c(-c4ccccc4)c(-c4ccccc4)n3Cc3ccc(OC(F)(F)F)cc3)c2=N)CC1 |  |  |  | 1.1 | 
13 | COc1ccc(-c2c(-c3ccc(OC)cc3)n(Cc3ccccc3)c3ncn([C@H]4CC[C@H](O)CC4)c(=N)c23)cc1 | > 20 | 196 10^-6 cm/s |  |  | 
14 | OCCCNc1ncnc2c1c(-c1ccccc1)c(-c1ccccc1)n2Cc1ccccc1 | > 20 |  |  |  | 
15 | COc1ccc(-c2c(-c3ccc(OC)cc3)n(Cc3ccccc3)c3ncn([C@H]4CC[C@H](OC)CC4)c(=N)c23)cc1 | > 20 | > 1000 10^-6 cm/s |  |  | 
16 | CCO/C=N/c1c(C#N)c(-c2ccccc2)c(-c2ccccc2)n1Cc1ccccc1 | > 20 |  |  |  | 
17 | N=c1c2c(-c3ccccc3)c(-c3ccccc3)n(CCc3ccccc3)c2ncn1C[C@@H]1CCCC[C@H]1O (relative stereo) | 2.72 |  | 4.3 | 0.955 | 
18 | N=c1c2c(-c3ccccc3)c(-c3ccccc3)n(Cc3ccc(S(N)(=O)=O)cc3)c2ncn1CCCO |  | < 1 10^-6 cm/s | 26.7 |  | 
19 | COc1ccc(Cn2c(-c3ccccc3)c(-c3ccccc3)c3c(=N)n(C4CCOCC4)cnc32)cc1 |  |  |  | 0.174 | 
20 | N=c1c2c(-c3ccccc3)c(-c3ccccc3)n(Cc3ccc(OC(F)(F)F)cc3)c2ncn1CCCO |  | > 1000 10^-6 cm/s |  | 4.37 | 
21 | N=c1c2c(-c3ccccc3)c(-c3ccccc3)n(Cc3ccccc3)c2ncn1C1CCN(Cc2ccccc2)CC1 |  |  | 32.2 | 5.01 | 
22 | CO[C@H]1CC[C@H](n2cnc3c(c(-c4ccccc4)c(-c4ccccc4)n3Cc3ccccc3)c2=N)CC1 |  |  |  | 0.251 | 
23 | N=c1c2c(-c3ccccc3)c(-c3ccccc3)n(CC3CCCCC3)c2ncn1CCCO |  | > 1000 10^-6 cm/s |  | 26.9 | 
24 | N=c1c2c(-c3ccccc3)c(-c3ccccc3)n(CC3CCCCC3)c2ncn1[C@H]1CC[C@H](O)CC1 |  |  |  | 2.75 | 
25 | O[C@H]1CC[C@H](Nc2ncnc3c2c(-c2ccccc2)c(-c2ccccc2)n3Cc2ccccc2)CC1 | > 20 |  |  |  | 
26 | N=c1c2c(-c3ccccc3)c(-c3ccccc3)n(Cc3ccccc3)c2ncn1CCN | > 20 | 164.7 10^-6 cm/s |  |  | 
27 | N=c1c2c(-c3ccc4c(c3)OCO4)c(-c3ccc4c(c3)OCO4)n(Cc3ccccc3)c2ncn1C1CCOCC1 | > 20 |  |  |  | 
